FN deposition inh – fibronectin deposition inhibition. AH1F fibroblasts, Alexa488-fibronectin deposition fluorescence, overnight. inhibition, % at 12.6 µM. hit rate 0.086% among 350,000. AID 743247;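 active = mean inhibition across replicates of 30% or more, regardless of how many single replicates reach that level; inconclusive = mean under 30% yet at least half of replicates reach 30%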;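 note: positive control wells lacked labelled fibronectin entirely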
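Material: AH1F fibroblasts assembling fluorescent fibronectin matrix; amount: 10000 AH1F cells/well; medium: DMEM, 2% serum; reagent: Alexa488-fibronectin, 24 nM final in well; dosing: single compound dose, delivered by pin transfer; incubation: 1 h adhesion, overnight exposure; detection: fluorescence after three HBSS washes, excitation 485 nm, emission 525 nm; measure: fibronectin deposition inhibition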
RAD54 inh – blocks human RAD54 Holliday junction branch migration; AID 602329; hit rate 0.14% among 360,000; Q92698; FAM/BHQ fluorescence; inhibition, % at 10.4 µM;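 active = mean normalized replicate activity at least 40 and at least half of replicates scoring 40 or more; inconclusive = only one of the two criteria met; inactive = mean below 40 and under half of replicates reaching 40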;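 note: 0% = median of neutral control wells and 100% = median of positive control wells; inhibitors cause a drop in the FAM fluorescence signal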
AF4-AF9 inh – blocks AF4 peptide binding to human AF9; inhibition, % at 10 µM; AlphaScreen, biotin-AF4 peptide binding to FLAG-AF9; P42568; hit rate 0.47% among 350,000;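 active = every replicate reaching a set inhibition limit, whatever the replicate mean, cut at about 25% in these data; inconclusive = mean inhibition reaches that limit but some replicates miss it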;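 note: 0% = plate neutral control median and 100% = total signal loss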
Target sequence (P42568 whole entry, looked up): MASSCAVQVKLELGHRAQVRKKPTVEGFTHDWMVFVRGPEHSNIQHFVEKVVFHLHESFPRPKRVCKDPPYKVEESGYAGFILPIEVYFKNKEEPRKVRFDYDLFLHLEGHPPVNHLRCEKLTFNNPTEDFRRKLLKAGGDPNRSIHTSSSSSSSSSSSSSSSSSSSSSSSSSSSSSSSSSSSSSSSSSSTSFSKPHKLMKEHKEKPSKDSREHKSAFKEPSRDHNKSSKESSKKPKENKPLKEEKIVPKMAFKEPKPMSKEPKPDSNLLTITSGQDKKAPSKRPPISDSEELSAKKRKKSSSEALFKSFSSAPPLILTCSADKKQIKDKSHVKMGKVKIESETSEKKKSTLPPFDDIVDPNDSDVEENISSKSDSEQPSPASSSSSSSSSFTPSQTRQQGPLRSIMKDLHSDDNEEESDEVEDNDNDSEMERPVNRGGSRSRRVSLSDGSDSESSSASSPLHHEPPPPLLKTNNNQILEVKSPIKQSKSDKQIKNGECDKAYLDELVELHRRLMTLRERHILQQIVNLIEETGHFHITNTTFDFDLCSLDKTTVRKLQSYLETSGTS
N-glyco inh – N-linked glycosylation inhibition; reporter increase, % at 12.5 µM; AID 588692; hit rate 0.23% among 360,000; D54 ERlucT glycosylation luciferase reporter, 24 h; percent of 100 nM tunicamycin response;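 active = mean luciferase reporter signal, scaled so untreated is 0 and the glycosylation-blocking control 100, at or above a set limit in every replicate; inconclusive = mean reaches the limit but not every replicate does; inactive = mean below the limit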;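 note: luciferase carries N-glycosylation sites so blocking glycosylation raises the light; 0% = median of neutral control wells and 100% = median of 100 nM tunicamycin wells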
RAD52 anneal inh – blocks human RAD52 DNA annealing; hit rate 0.46% among 360,000; P43351; recombinant RAD52 DNA annealing, FRET fluorescence; inhibition, % at 18.7 µM;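 active = every replicate showing at least 50% inhibition; inconclusive = mean inhibition at least 50% but not in every replicate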
Numbers without * were called inactive; i = inactive; u = inconclusive; x = not tested or not shown. Only some compounds are listed: those with a hit (about 0.92% of all), similar ones and a draw of the others.

SMILES	FN deposition inh	RAD54 inh	AF4-AF9 inh	N-glyco inh	RAD52 anneal inh
O=C(C1CC1)N1C[C@@H]2N[C@H](C1)[C@@H]2c1ccc(-c2ccncc2)cc1	10.8	x	-9.2	x	8.9
CC=Cc1ccc2n(c1=O)C[C@@H]1[C@@H](CO)[C@H](C(=O)OC)[C@H]2N1CC1CCCCC1 (mixture of isomers)	x	-4.4	2.0	x	-3.8
Cc1c2ccncc2c(C)c2c1[nH]c1ccccc12	-3.7	50.6*	5.4	7.3	x
COC12CCC3(CC1C(C)(O)C(C)(C)C)[C@H]1Cc4ccc(O)c5c4[C@@]3(CCN1CC1CC1)C2O5 (stereo not given in full)	x	-5.6	x	58.9*	3.3
C/C=C/c1ccc(C2[C@@H]3CN(Cc4cocn4)C[C@H]2N3)cc1 (stereo not given in full)	-8.3	x	28.7*	x	56.3*
CN1[C@@H]2CN(S(C)(=O)=O)C[C@H]1C2c1ccc(Br)cc1 (stereo not given in full)	-0.5	x	x	x	x
O=C(NCC1=C(c2ccc3ccccc3c2)C[C@@H]2CC[C@H]1N2Cc1ccco1)c1ccc([N+](=O)[O-])cc1	0.8	-0.1	27.9*	-5.6	46.5
Fc1ccccc1CNC1CN2CCC1CC2 (stereo not given)	0.2	x	-4.2	2.2	-5.1
CC(=O)N1C[C@@H]2N[C@H](C1)C2c1ccc(Br)cc1 (stereo not given in full)	-6.8	x	x	x	x
CNC(=O)c1cccn(Cc2cc(C(F)(F)F)cc(C(F)(F)F)c2)c1=O	2.5	x	-0.2	19.4	-4.8
CN1CCc2cc(O)cc3c2[C@H]1Cc1ccc(O)c(O)c1-3	4.4	39.2	18.3	-8.4	94.7*
CCCN1[C@@H]2Cn3c(ccc(-c4ccc(F)cc4)c3=O)[C@H]1[C@@H](C(=O)OC)[C@@H]2CO	x	4.3	0.4	x	53.5*
COC(=O)C[C@]1(C(=O)OC)CN(C#N)N(c2ccc(Cl)cc2)C12c1ccccc1-c1ccccc12	40.6*	-7.7	x	-19.2	-8.2
CC(C)NC(=O)N1C[C@@H]2C(c3ccc(Br)cc3)[C@H](C1)N2C (stereo not given in full)	0.9	x	x	x	x
Cc1cc(C)cc(N2C(=O)NC(=O)/C(=C\C=C\c3ccco3)C2=O)c1	2.0	x	11.5	56.5*	-78.2
Clc1cccc(N2Cc3cc(-c4ccccc4)ccc3-n3nncc3C2)c1	6.6	-1.9	0.8	39.6*	-9.2
C#CCOc1ccc2c(c1)c(C(C)=O)c(C)n2Cc1ccccc1	-0.9	0.3	1.5	-2.1	-14.7
CCN1CCN(c2ccc(NC(C)=O)cc2Cl)CC1	2.3	x	-1.7	1.4	-10.0
O=c1[nH]c2cc(Cl)ccc2n1C1CCN(Cc2ccc(-c3nc4ccccc4nc3-c3ccccc3)cc2)CC1	-7.8	x	0.1	x	-16.7
CN(C)c1ccc(-[n+]2c(-c3ccccc3)cc(-c3ccccc3)cc2-c2ccccc2)cc1	4.1	x	31.0*	12.2	27.1
OC[C@@H]1Nc2ccc(C#Cc3cccnc3)cc2[C@@H]2NCC[C@H]12	8.4	x	x	x	x
CS(=O)(=O)N1C[C@@H]2C(c3ccccc3)[C@H](C1)N2CC1CC1 (stereo not given in full)	-14.7	x	x	x	x
c1ccc2c(c1)[nH]c1cnccc12	-0.3	12.0	-2.5	0.1	0.3
CN1CN(c2ccccc2)C2(CCN(CCCSc3ccccc3NC(=O)/C=C/c3ccccc3)CC2)C1=O	0.7	x	12.2	30.4*	-8.0
COC(=O)[C@H]1[C@H](CO)[C@H]2Cn3c(ccc(-c4cccnc4)c3=O)[C@@H]1N2S(=O)(=O)c1ccccc1F	x	-1.5	0.6	x	12.0
SMILES	FN deposition inh	RAD54 inh	AF4-AF9 inh	N-glyco inh	RAD52 anneal inh
CN1CC(C(=O)c2ccc(Cl)cc2)C(c2ccc(N(C)C)cc2)C1 (stereo not given)	0.7	x	40.2*	-6.7	-9.4
CNC(=O)c1cccn(Cc2ccc(C(F)(F)F)cc2)c1=O	-4.8	x	-1.8	34.4*	-3.6
Fc1ccc(C(OCCN2CCN(CCCc3ccccc3)CC2)c2ccc(F)cc2)cc1	4.2	-5.7	29.1*	-14.4	25.4
CCCNC(=O)[C@@H]1[C@@H](CO)[C@@H]2Cn3c(cccc3=O)[C@@H]2N1CC	x	x	-0.8	x	-19.4
C=C(C)[C@@]12OC3(c4ccccc4)O[C@@H]1C1[C@@H]4O[C@]4(CO)[C@@H](O)[C@]4(O)C(=O)C(C)=C[C@H]4[C@@]1(O3)[C@H](C)[C@H]2OC(=O)/C=C/C=C/c1ccccc1 (stereo not given in full)	x	-1.3	x	52.8*	x
COc1ccccc1N1CCN(CCc2c[nH]c3cc4c(cc23)OCO4)CC1	4.9	x	30.2*	0.3	0.8
CCc1ccc(N2C(=O)NC(=O)/C(=C\C=C\c3ccco3)C2=O)cc1	4.7	-37.6	-11.9	45.6*	i
CN(c1ccc(O)cc1)c1ccc([N+](=O)[O-])c2nonc12	2.4	2.3	26.6*	1.3	-0.4
CN(C)CC#Cc1ccc([C@@H]2[C@@H](CO)N3CCCCN(C(=O)Cc4ccccn4)C[C@H]23)cc1	-6.6	-11.1	10.9	x	60.7*
N#Cc1cccc(-c2ccc([C@@H]3[C@H]4CN(C(=O)Cc5cccnc5)CCCCN4[C@H]3CO)cc2)c1	x	5.9	7.2	x	-38.5
O=[N+]([O-])c1ccc(N2CCCCCC2)c2ncccc12	3.1	x	26.8*	0.2	-10.6
CCCN1CCc2cc(O)cc3c2[C@H]1Cc1ccc(O)c(O)c1-3	-6.4	62.6*	u	-3.3	96.0*
COC(=O)[C@@H]1C[C@H]1[C@@H](NP(=O)(c1ccccc1)c1ccccc1)c1ccccc1	11.2	4.0	x	32.0*	5.4
COc1ccc2c3c([nH]c2c1)C(C)NCC3 (stereo not given)	x	2.5	30.3*	-4.2	-23.6
O=C(O)C(O)(c1ccccc1)C1CCCC1 (stereo not given)	32.6*	-8.1	x	0.7	x
CC(=O)Nc1ccc(C2CN(C)CC2C(=O)c2ccc(Cl)cc2)cc1 (stereo not given)	-3.2	x	4.8	-7.3	-10.4
CC(C)CC#Cc1ccc([C@@H]2[C@H]3CN(C(=O)Cc4ccccn4)CCCCN3[C@H]2CO)cc1	x	10.7	1.0	x	-13.1
CN1CCN(c2ccc(N)c(N3CCN(C)CC3)c2)CC1	x	x	x	-1.1	x
CN(C)CC#Cc1ccc([C@@H]2[C@@H](CO)N3CCCCN(C(=O)Cc4ccccn4)C[C@@H]23)cc1	-5.9	-5.8	3.3	x	36.9
Oc1ccc(CCN2CCCCC2)cc1	5.5	-2.1	3.8	-2.8	-82.4
O=C(O)c1cccc2c1NC(c1cccc([N+](=O)[O-])c1)C1CC(Sc3ccccc3[N+](=O)[O-])C(Cl)C21 (stereo not given)	-1.5	x	27.2*	-1.4	-15.0
Cc1ccc(N2C(=O)NC(=O)/C(=C/C=C/c3ccco3)C2=O)cc1	-7.7	x	x	u	x
CCC(=O)N1[C@@H]2Cn3c(ccc(-c4ccc(F)cc4)c3=O)[C@H]1[C@@H](C(=O)OC)[C@@H]2CO	x	4.3	0.0	x	2.0
